In ChEMBL document CHEMBL1955770, “Inhibition of S/G2 phase CDK4 reduces mitotic fidelity” (J Biol Chem, 2006):
The source made the active and inactive calls. No cut-off for these calls is given here.

Assays:
MDA-MB-435 = test: Antiproliferative activity against human MDA-MB-435 cells assessed as inhibition of S phase after 48 hrs by MTT assay; format: functional, cell-based; details: MDA-MB-435, 48 h
In short: (§1)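 Cells grown in DMEM with 3 mM HEPES and 10% Serum Supreme at 37 °C, 5% CO2. Proliferation read by MTT assay 48 h after drug addition; IC50 given as mean of two separate determinations, each in duplicate.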

HeLa [1] = test: Cell cycle arrest at G2 phase in human HeLa cells assessed as effect on cyclin A accumulation at 2 uM treated at early S phase measured after 6-14 hr post thymidine-synchrony release by immunoblot method; format: functional, cell-based
[2] = molecular target: Hepatocyte growth factor receptor (Homo sapiens, UniProt P08581); test: Inhibition of c-Met using fluorescent substrate by IMAP assay
In short: (§2)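 Run in-house using IMAP: phosphorylated fluorescent peptide substrate binds preferentially to immobilized metal beads, which quantifies kinase activity. ATP at 3× the Km of each enzyme.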

MDA-MB-453 [3] = test: Toxicity in human MDA-MB-453 cells at IC50 after 3 days by MTT assay; format: cell-based; details: mda-mb-453, 72 h
[4] = molecular target: Cyclin-dependent kinase 4 (Homo sapiens) (UniProt P11802); test: Inhibition of CDK4-mediated Rb phosphorylation at ser 795 in human HCT116 cells at 3 times IC90 after 4 hrs by immunoblot analysis; format: cell-based; details: HCT-116
In short: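 Asynchronous HCT-116 cells (DMEM, 3 mM HEPES, 10% serum, 37 °C, 5% CO₂) were given increasing inhibitor doses for 4 or 24 h. Lysis in NETN with phosphatase and protease inhibitors, then SDS-PAGE, nitrocellulose transfer and immunoblot for phospho-Rb (Ser-795) with HRP secondary and chemiluminescence.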

HeLa [5] = test: Cell cycle arrest at G2 phase in human HeLa cells at 2 uM treated 8 hr and measured 12 hr post-synchrony release using Propidium iodide staining by FACS analysis in presence of ATM/ATR signaling inhibitor caffiene; format: functional, cell-based
MDA-MB-453 [6] = test: Antiproliferative activity against human MDA-MB-453 assessed as inhibition of S phase cells after 48 hrs by MTT assay; format: functional, cell-based; details: MDA-MB-453, 48 h; in short: as §1
[7] = Cell cycle arrest in Rb-competent human SK-MEL-13 cells assessed as accumulation at S phase at 2 uM after 24 hrs by FACS analysis; format: functional
In short: (§3)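 Ethanol-fixed cells stained with propidium iodide/RNase A, DNA content read by FACS, phase and sub-diploid fractions calculated with ModFit.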

HeLa [8] = test: Cell cycle arrest at G2 phase in human HeLa cells assessed as delay in phosphotyrosine 15 CDK1 accumulation at 2 uM treated at early S phase measured after 6-14 hr post thymidine-synchrony release by immunoblot method; format: functional, cell-based
In short: (§4)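 HeLa cells synchronized by double thymidine block and released, treated with 2 μM inhibitor in early S phase, or left untreated. Harvested at set times after release, lysed in NETN with phosphatase and protease inhibitors, run on SDS-PAGE and immunoblotted for cyclin B1 and phosphotyrosine 15 CDK1/2, with cyclin D3 as loading control. Detection by HRP secondary and ECL.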

HeLa [9] = test: Induction of abberent mitosis in human HeLa cells expressing GFP-H2B assessed as normal survivin staining cells at 2 uM by immunofluorescence method (reference value: 7%); format: functional
HeLa [10] = test: Effect on aurora B protein expression in human HeLa cells at 2 uM measured 14 hr post thymidine-synchrony release by immunoblot analysis; format: functional, cell-based
In short: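 Synchronized HeLa cells given 2 μM CDK4 inhibitor in early S phase and harvested at set times post-release. Lysed in supplemented NETN buffer on ice for 20 min. Lysates run on SDS-PAGE and immunoblotted for survivin, borealin and other chromosomal passenger proteins, with ECL detection. Cyclin D3 served as loading control.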

HeLa [11] = test: Cell cycle arrest at G2 phase in human HeLa cells assessed as effect on CCNB1 accumulation at 2 uM treated at early S phase measured after 6-14 hr post thymidine-synchrony release by immunoblot method; format: functional, cell-based; in short: as §4
[12] = Cell cycle arrest in human SK-MEL-13 cells assessed as effect on G2/M phase progression at 2 uM treated 6 hr post double hydroxyurea-synchrony release using propidium iodide staining by FACS analysis; format: functional, cell-based
A2058 = test: Cell cycle arrest in human A2058 cells assessed as accumulation at S phase at 2 uM treated 1 hr and measured 8 hr post double hydroxyurea-synchrony release using propidium iodide staining by FACS analysis (reference value: 52 %); format: functional
HeLa [13] = test: Cell cycle arrest in human HeLa cells assessed as time delay in progression through G2/M phase at 4 uM treated within 4 hr post double thymidine-synchrony release using propidium iodide staining by FACS analysis; format: functional
In short: (§5)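 Cells harvested at set times post-release, fixed in 70% ethanol, stained with 5 μg/ml propidium iodide plus 0.5 mg/ml RNase A, and analysed by flow cytometry. Cell-cycle phase fractions calculated by ModFit.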

Insulin receptor = Insulin receptor (Homo sapiens, UniProt P06213); test: Inhibition of insulin receptor using fluorescent substrate by IMAP assay; in short: as §2
HeLa [14] = test: Cell cycle arrest in human HeLa cells assessed as accumulation at G1 phase at 2 uM treated 6 hr and measured 8 hr post double thymidine-synchrony release using propidium iodide staining by FACS analysis (reference value: 6 %); format: functional
[15] = Cell cycle arrest in Rb-competent human SK-MEL-13 cells assessed as accumulation at G2/M phase at 2 uM after 24 hrs by FACS analysis; format: functional; in short: as §3
RKO [16] = test: Toxicity in human RKO cells at IC50 after 3 days by MTT assay; format: cell-based; details: 72 h
HeLa [17] = test: Cell cycle arrest at G2 phase in human HeLa cells at 2 uM treated 8 hr and measured 12 hr post-synchrony release using Propidium iodide staining by FACS analysis in presence of p38 MAPK inhibitor SB203580; format: functional, cell-based
HeLa [18] = test: Cell cycle arrest in human HeLa cells assessed as accumulation at G2/M phase at 2 uM treated 4 hr and measured 8 hr post double thymidine-synchrony release using propidium iodide staining by FACS analysis (reference value: 86 %); format: functional; in short: as §5
HeLa [19] = test: Cell cycle arrest in human HeLa cells assessed as accumulation at S phase at 2 uM treated 2 hr and measured 10 hr post double thymidine-synchrony release using propidium iodide staining by FACS analysis (reference value: 1 %); format: functional; in short: as §5
HCT-116 = test: Toxicity in human HCT116 cells at 8 uM by MTT assay; format: cell-based; details: hct-116, 8 µM
RKO [20] = test: Toxicity in human RKO cells at 8 uM by MTT assay; format: cell-based
[21] = Inhibition of AKT using fluorescent substrate by IMAP assay; in short: as §2
[22] = Inhibition of JNK using fluorescent substrate by IMAP assay; in short: as §2
COLO 205 = test: Toxicity in human COLO205 cells at IC50 after 3 days by MTT assay; format: cell-based; details: colo 205, 72 h
HeLa [23] = test: Cell cycle arrest in human HeLa cells transfected with cyclin D3 siRNA assessed as delay in progression into mitosis at 2 uM measured after 8 to 20 hr post hydroxyurea-synchrony release by time-lapse microscopy; format: functional, cell-based
In short: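 HeLa cells transfected with 20 nM cyclin D3 siRNA number 1 or scrambled siRNA, then synchronized by overnight 2 mM hydroxyurea block and released. Treated with CDK4 inhibitor, siRNA, or both; entry into mitosis followed by time-lapse microscopy.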

Chain of Insulin receptor (P06213 28-758 limits assumed): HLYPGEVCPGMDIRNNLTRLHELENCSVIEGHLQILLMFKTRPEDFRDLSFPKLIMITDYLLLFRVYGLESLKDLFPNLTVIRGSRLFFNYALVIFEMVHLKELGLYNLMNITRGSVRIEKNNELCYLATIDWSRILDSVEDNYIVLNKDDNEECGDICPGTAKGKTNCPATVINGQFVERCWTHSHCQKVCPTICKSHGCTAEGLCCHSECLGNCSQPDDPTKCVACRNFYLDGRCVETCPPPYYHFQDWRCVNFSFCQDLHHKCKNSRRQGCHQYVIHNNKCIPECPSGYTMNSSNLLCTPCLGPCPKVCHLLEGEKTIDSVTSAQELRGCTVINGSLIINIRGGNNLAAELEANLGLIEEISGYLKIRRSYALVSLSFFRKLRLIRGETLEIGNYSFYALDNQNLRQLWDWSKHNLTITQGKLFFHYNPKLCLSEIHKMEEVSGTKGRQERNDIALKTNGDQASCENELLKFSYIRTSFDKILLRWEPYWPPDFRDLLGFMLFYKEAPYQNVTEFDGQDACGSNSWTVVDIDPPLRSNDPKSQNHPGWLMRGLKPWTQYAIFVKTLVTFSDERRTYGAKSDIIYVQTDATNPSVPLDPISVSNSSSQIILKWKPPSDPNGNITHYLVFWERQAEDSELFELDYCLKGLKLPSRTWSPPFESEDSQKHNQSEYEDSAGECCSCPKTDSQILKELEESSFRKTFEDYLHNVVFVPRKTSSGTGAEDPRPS
Chain of Insulin receptor (P06213 763-1382 limits assumed): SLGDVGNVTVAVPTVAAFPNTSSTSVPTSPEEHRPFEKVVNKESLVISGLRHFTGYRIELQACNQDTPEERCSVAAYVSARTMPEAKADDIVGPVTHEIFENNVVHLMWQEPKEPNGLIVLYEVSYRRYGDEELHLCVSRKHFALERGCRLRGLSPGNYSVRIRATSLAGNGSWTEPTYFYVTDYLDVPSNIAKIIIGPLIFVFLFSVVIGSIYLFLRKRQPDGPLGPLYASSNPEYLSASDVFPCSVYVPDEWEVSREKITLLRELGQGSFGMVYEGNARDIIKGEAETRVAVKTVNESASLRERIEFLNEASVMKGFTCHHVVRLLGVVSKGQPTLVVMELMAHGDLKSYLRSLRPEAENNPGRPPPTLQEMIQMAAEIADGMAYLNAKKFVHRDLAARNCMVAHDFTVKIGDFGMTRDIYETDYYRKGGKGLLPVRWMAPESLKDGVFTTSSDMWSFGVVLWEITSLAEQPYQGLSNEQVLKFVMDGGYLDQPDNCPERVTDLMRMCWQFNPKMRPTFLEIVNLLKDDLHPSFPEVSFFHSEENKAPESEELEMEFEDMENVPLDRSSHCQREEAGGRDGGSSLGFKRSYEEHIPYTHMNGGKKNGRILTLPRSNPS
Chain of Cyclin-dependent kinase 4 (Homo sapiens) (P11802 whole entry): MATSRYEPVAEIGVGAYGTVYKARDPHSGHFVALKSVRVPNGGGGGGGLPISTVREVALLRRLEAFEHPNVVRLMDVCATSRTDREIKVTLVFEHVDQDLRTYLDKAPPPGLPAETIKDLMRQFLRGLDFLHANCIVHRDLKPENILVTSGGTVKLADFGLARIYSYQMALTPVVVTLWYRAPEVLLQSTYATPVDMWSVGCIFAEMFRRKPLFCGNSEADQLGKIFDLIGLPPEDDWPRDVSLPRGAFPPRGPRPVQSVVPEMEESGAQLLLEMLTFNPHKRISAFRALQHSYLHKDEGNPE
Chain of Hepatocyte growth factor receptor (P08581 whole entry): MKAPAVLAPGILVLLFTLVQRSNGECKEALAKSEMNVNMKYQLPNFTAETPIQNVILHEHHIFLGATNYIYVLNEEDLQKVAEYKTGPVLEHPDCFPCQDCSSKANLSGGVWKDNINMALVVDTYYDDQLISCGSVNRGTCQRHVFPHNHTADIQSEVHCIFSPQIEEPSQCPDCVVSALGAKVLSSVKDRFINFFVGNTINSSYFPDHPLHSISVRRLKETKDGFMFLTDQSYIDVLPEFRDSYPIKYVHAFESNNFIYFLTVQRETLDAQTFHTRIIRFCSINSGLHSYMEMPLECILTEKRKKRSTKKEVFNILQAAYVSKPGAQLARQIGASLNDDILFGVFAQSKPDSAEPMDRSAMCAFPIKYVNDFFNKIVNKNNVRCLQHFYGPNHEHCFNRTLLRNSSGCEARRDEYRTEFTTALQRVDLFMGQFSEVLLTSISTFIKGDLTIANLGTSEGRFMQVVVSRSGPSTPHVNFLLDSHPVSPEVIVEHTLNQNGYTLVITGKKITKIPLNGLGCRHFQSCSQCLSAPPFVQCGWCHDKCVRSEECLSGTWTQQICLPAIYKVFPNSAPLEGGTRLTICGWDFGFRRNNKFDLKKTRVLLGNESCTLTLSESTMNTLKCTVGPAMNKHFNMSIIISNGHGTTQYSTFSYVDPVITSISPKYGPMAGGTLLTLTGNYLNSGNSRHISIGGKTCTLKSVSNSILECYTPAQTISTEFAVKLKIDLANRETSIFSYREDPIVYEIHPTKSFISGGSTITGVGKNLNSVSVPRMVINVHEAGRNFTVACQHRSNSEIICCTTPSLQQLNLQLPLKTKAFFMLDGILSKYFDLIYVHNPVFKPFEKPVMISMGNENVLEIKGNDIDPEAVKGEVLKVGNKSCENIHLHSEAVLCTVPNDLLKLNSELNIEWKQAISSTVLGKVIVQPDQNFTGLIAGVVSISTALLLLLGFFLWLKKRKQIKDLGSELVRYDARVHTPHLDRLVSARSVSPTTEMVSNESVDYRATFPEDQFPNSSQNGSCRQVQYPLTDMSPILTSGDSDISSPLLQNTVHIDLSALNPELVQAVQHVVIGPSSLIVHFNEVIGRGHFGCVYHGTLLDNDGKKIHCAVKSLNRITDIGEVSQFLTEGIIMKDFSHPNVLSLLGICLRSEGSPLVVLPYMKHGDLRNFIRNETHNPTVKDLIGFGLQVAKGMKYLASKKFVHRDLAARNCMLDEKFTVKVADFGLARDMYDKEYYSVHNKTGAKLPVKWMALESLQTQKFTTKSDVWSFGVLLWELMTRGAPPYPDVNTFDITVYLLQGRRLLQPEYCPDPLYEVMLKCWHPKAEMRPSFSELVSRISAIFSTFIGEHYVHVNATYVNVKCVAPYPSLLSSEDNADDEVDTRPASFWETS

For `COc1cccc(C(=O)c2sc(Nc3ccc(N4CCN(C(C)C)CC4)cc3)nc2N)c1`, the IC50 (MDA-MB-435) was 1.2 µM, the Activity (HeLa [1]) was “inactive” and the IC50 [2] was > 20 µM. For the same compound, the Activity (MDA-MB-453 [3]) was “Toxic”, the inhibition [4] was “Active” and the Activity (HeLa [5]) was “Active”. The IC50 (MDA-MB-453 [6]) was 0.71 µM, the Activity [7] was 7% and the Activity (HeLa [8]) was “Active”. The Activity (HeLa [9]) was 23%, the Activity (HeLa [10]) was “inactive” and the Activity (HeLa [11]) was “inactive”. The Activity [12] was “inactive”, the Activity (A2058) was 23% and the Time (HeLa [13]) was >4 h. It also gave an IC50 (Insulin receptor) of 24 µM, an Activity (HeLa [14]) of 7% and an Activity [15] of 19%. For the same compound, the Activity (RKO [16]) was “Toxic”, the Activity (HeLa [17]) was “Active” and the Activity (HeLa [18]) was 91%. For the same compound, the Activity (HeLa [19]) was 6%, the Activity (HCT-116) was “Toxic” and the Activity (RKO [20]) was “Toxic”. For the same compound, the IC50 [21] was > 200 µM, the IC50 [22] was > 50 µM and the Activity (COLO 205) was “Toxic”. The Activity (HeLa [23]) was “Active”.

With `CN1CCN(c2ccc(Nc3nc(N)c(C(=O)c4ccc5c(c4)OCCO5)s3)cc2)CC1` the IC50 (MDA-MB-435) was 3.06 µM, the Activity (HeLa [1]) was “inactive” and the IC50 [2] was > 20 µM. For the same compound, the Activity (MDA-MB-453 [3]) was “Toxic”, the inhibition [4] was “Active” and the Activity (HeLa [5]) was “Active”. The IC50 (MDA-MB-453 [6]) was 1.45 µM, the Activity [7] was 7% and the Activity (HeLa [8]) was “Active”. For the same compound, the Activity (HeLa [9]) was 23%, the Activity (HeLa [10]) was “inactive” and the Activity (HeLa [11]) was “inactive”. For the same compound, the Activity [12] was “inactive”, the Activity (A2058) was 23% and the Time (HeLa [13]) was >4 h. It also gave an IC50 (Insulin receptor) of 71 µM, an Activity (HeLa [14]) of 7% and an Activity [15] of 19%. The Activity (RKO [16]) was “Toxic”, the Activity (HeLa [17]) was “Active” and the Activity (HeLa [18]) was 91%. The Activity (HeLa [19]) was 6%, the Activity (HCT-116) was “Toxic” and the Activity (RKO [20]) was “Toxic”. The IC50 [21] was > 200 µM, the IC50 [22] was > 50 µM and the Activity (COLO 205) was “Toxic”. For the same compound, the Activity (HeLa [23]) was “Active”.
